Assay results: ChEMBL document CHEMBL4619817, “Stereochemical Differences in Fluorocyclopropyl Amides Enable Tuning of Btk Inhibition and Off-Target Activity” (ACS Med Chem Lett, 2020)

Columns and labels:
[1] = Metabolic stability in rat liver microsomes assessed as intrinsic clearance at 1 uM measured upto 60 mins by LC-MS/MS analysis; type: ADME, Microsome; details: read-out: CLH
[2] = Metabolic stability in human liver microsomes assessed as intrinsic clearance at 1 uM measured upto 60 mins by LC-MS/MS analysis; type: ADME, Microsome; details: read-out: CLH
[3] = Lipophilicity, logD of compound at 7.4 by the LC/MS based microscale shake flask method; type: physicochemical; details: octanol/water, pH 7.4
Outline: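 LogD measured by high-throughput microscale shake flask with LC tandem MS quantitation.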

[4] = Oral bioavailability in Beagle dog at 5 mg/kg measured upto 24 hrs by LC-MS/MS analysis; type: ADME, organism-based, Canis lupus familiaris; details: in vivo
[5] = Metabolic stability in human Hepatocyte assessed as intrinsic clearance at 1 uM measured upto 60 mins by LC-MS/MS analysis; type: ADME, cell-based; details: hepatocytes, read-out: CLH
[6] = Apparent permeability from apical to basolateral side in MDCK cells at 10 uM incubated for 3 hrs by LC-MS/MS analysis; type: ADME, cell-based, Canis lupus familiaris; details: dog
[7] = Metabolic stability in dog liver microsomes assessed as intrinsic clearance at 1 uM measured upto 60 mins by LC-MS/MS analysis; type: ADME, Canis lupus familiaris, Microsome; details: read-out: CLH
[8] = Unbound clearance in Sprague-Dawley rat at 1 mg/kg, po measured upto 8 hrs by LC-MS/MS analysis; type: ADME, organism-based; details: in vivo
[9] = Oral bioavailability in Sprague-Dawley rat at 1 mg/kg measured upto 8 hrs by LC-MS/MS analysis; type: ADME, organism-based; details: in vivo
[10] = Metabolic stability in rat Hepatocyte assessed as intrinsic clearance at 1 uM measured upto 60 mins by LC-MS/MS analysis; type: ADME, cell-based; details: hepatocytes, read-out: CLH
[11] = Clearance in Beagle dog at 1 mg/kg, iv measured upto 24 hrs by LC-MS/MS analysis; type: ADME, organism-based, Canis lupus familiaris; details: in vivo
[12] = Clearance in Sprague-Dawley rat at 0.2 mg/kg, iv measured upto 8 hrs by LC-MS/MS analysis; type: ADME, organism-based; details: in vivo
[13] = Metabolic stability in dog Hepatocyte assessed as intrinsic clearance at 1 uM measured upto 60 mins by LC-MS/MS analysis; type: ADME, cell-based, Canis lupus familiaris; details: hepatocytes, read-out: CLH
[14] = Metabolic stability in dog Hepatocyte assessed as compound hydrolysis at 5 uM incubated for 3 hrs by LC-MS/MS analysis; type: ADME, cell-based, Canis lupus familiaris; details: hepatocytes, read-out: Drug degradation
Outline: (§1)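 Compound incubated at 5 μM in cryopreserved hepatocytes (∼1.0 × 10^6 cells/mL) for 3 h; percent amide hydrolysis determined.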

[15] = Metabolic stability in rat Hepatocyte assessed as compound hydrolysis at 5 uM incubated for 3 hrs by LC-MS/MS analysis; type: ADME, cell-based; details: hepatocytes, read-out: Drug degradation; outline: as §1
[16] = Oral bioavailability in Beagle dog at 2 mg/kg measured upto 24 hrs by LC-MS/MS analysis; type: ADME, organism-based, Canis lupus familiaris; details: in vivo
[17] = Metabolic stability in human Hepatocyte assessed as compound hydrolysis at 5 uM incubated for 3 hrs by LC-MS/MS analysis; type: ADME, cell-based; details: hepatocytes, read-out: Drug degradation; outline: as §1

CLint scaled at 1 µM [1]	CLint scaled at 1 µM [2]	logD [3]	SMILES	further results
13 mL/min/kg	< 3.9 mL/min/kg	1.3	Cn1cc(-c2ccnc(-n3ncc4cc(C(C)(C)C)cc(F)c4c3=O)c2CO)nc(NC(=O)[C@@H]2C[C@@H]2F)c1=O	–
20 mL/min/kg	9.8 mL/min/kg	1.2	Cn1cc(-c2ccnc(N3CCc4c(cc5n4CCCC5)C3=O)c2CO)cc(NC(=O)C2CC2)c1=O	–
–	–	2.5	Cn1cc(-c2ccnc(N3CCn4c(cc5c4CC(C)(C)C5)C3=O)c2CO)cc(NC(=O)C2(F)CC2)c1=O	–
–	–	3.4	Cn1cc(-c2ccnc(N3CCn4c(cc5c4CC(C)(C)C5)C3=O)c2CO)cc(NC(=O)CC2CC2)c1=O	–
–	–	2.8	Cn1cc(-c2cc(F)cc(-n3ncc4cc(C(C)(C)C)cc(F)c4c3=O)c2CO)cc(NC(=O)[C@@H]2C[C@@H]2F)c1=O	–
–	–	2.5	CCC(=O)Nc1cc(-c2ccnc(N3CCn4c(cc5c4CC(C)(C)C5)C3=O)c2CO)cn(C)c1=O	–
15 mL/min/kg	4.6 mL/min/kg	2.5	Cn1cc(-c2ccnc(-n3ncc4cc(C(C)(C)C)cc(F)c4c3=O)c2CO)cc(NC(=O)[C@@H]2C[C@H]2F)c1=O	Papp A→B at 3 h, 10 µM [6]: 14 ×10⁻⁶ cm/s
–	–	2.1	Cn1cc(-c2ccnc(N3CCn4c(cc5c4CC(C)(C)C5)C3=O)c2CO)cc(NC(=O)[C@@H]2CCCO2)c1=O	–
–	–	1.5	COCC(=O)Nc1cc(-c2ccnc(N3CCn4c(cc5c4CC(C)(C)C5)C3=O)c2CO)cn(C)c1=O	–
–	–	2.6	CCCC(=O)Nc1cc(-c2ccnc(N3CCn4c(cc5c4CC(C)(C)C5)C3=O)c2CO)cn(C)c1=O	–
–	–	2.3	Cn1cc(-c2ccnc(N3CCn4c(cc5c4CC(C)(C)C5)C3=O)c2CO)cc(NC(=O)[C@H]2C[C@H]2F)c1=O	–
–	–	3.3	Cn1cc(-c2ccnc(N3CCn4c(cc5c4CC(C)(C)C5)C3=O)c2CO)cc(NC(=O)C2CCC2)c1=O	–

Further lines, the compound ahead of its results:

SMILES	CLint scaled at 1 µM [1]	CLint scaled at 1 µM [2]	logD [3]	further results
Cn1cc(-c2ccnc(N3CCn4c(cc5c4CC(C)(C)C5)C3=O)c2CO)cc(NC(=O)C2CC2)c1=O	7.2 mL/min/kg	5.3 mL/min/kg	3	–
C[C@H]1CN(C2COC2)CCN1c1ccc(Nc2cc(-c3ccnc(N4CCn5c(cc6c5CC(C)(C)C6)C4=O)c3CO)cn(C)c2=O)nc1 [FENEBRUTINIB]	14 mL/min/kg	9.5 mL/min/kg	1.6	bioavailability [4]: 130%; CLint scaled at 1 µM [5]: 9.3 mL/min/kg; Papp A→B at 3 h, 10 µM [6]: 15.1 ×10⁻⁶ cm/s; CLint scaled at 1 µM [7]: 29 mL/min/kg; CL free [8]: 314 mL/min/kg; bioavailability [9]: 96%; CLint scaled at 1 µM [10]: 10 mL/min/kg; clearance [11]: 12 mL/min/kg; clearance [12]: 22 mL/min/kg; CLint scaled at 1 µM [13]: < 21 mL/min/kg
Cn1cc(-c2ccnc(N3CCn4c(cc5c4CC(C)(C)C5)C3=O)c2CO)cc(NC(=O)c2cccnc2)c1=O	–	–	2	–
CC(=O)Nc1cc(-c2ccnc(N3CCn4c(cc5c4CC(C)(C)C5)C3=O)c2CO)cn(C)c1=O	–	–	2.1	–
Cn1cc(-c2ccnc(-n3ncc4cc(C(C)(C)C)cc(F)c4c3=O)c2CO)cc(NC(=O)C2CC2)c1=O	13 mL/min/kg	3.2 mL/min/kg	2.5	Papp A→B at 3 h, 10 µM [6]: 13.5 ×10⁻⁶ cm/s
Cn1cc(-c2ccnc(N3CCn4c(cc5c4CC(C)(C)C5)C3=O)c2CO)cc(NC(=O)C2(O)CC2)c1=O	–	–	1.8	–
Cn1cc(-c2ccnc(-n3ncc4cc(C(C)(C)C)cc(F)c4c3=O)c2CO)cc(NC(=O)[C@H]2C[C@@H]2F)c1=O	14 mL/min/kg	8.5 mL/min/kg	3	Papp A→B at 3 h, 10 µM [6]: 10.8 ×10⁻⁶ cm/s
Cn1cc(-c2ccnc(N3CCn4c(cc5c4CC(C)(C)C5)C3=O)c2CO)cc(NC(=O)[C@@H]2C[C@@H]2F)c1=O	–	–	2.5	–
Cn1cc(-c2ccnc(-n3ncc4cc(C(C)(C)C)cc(F)c4c3=O)c2CO)cc(NC(=O)[C@@H]2C[C@@H]2F)c1=O	11 mL/min/kg	8 mL/min/kg	1.6	metabolised at 3 h, 5 µM [14]: ≤ 1%; metabolised at 3 h, 5 µM [15]: ≤ 1%; CLint scaled at 1 µM [5]: 6.2 mL/min/kg; Papp A→B at 3 h, 10 µM [6]: 12.1 to 12.5 ×10⁻⁶ cm/s; CLint scaled at 1 µM [7]: 20 mL/min/kg; CL free [8]: 326 mL/min/kg; bioavailability [9]: 40%; bioavailability [16]: 123%; CLint scaled at 1 µM [10]: 11 mL/min/kg; metabolised at 3 h, 5 µM [17]: ≤ 1%; clearance [11]: 2 mL/min/kg; clearance [12]: 15 mL/min/kg; CLint scaled at 1 µM [13]: < 21 mL/min/kg
Cn1nc(-c2ccnc(-n3ncc4cc(C(C)(C)C)cc(F)c4c3=O)c2CO)cc(NC(=O)[C@@H]2C[C@@H]2F)c1=O	16 mL/min/kg	7.4 mL/min/kg	1.7	–
CC(C)C(=O)Nc1cc(-c2ccnc(N3CCn4c(cc5c4CC(C)(C)C5)C3=O)c2CO)cn(C)c1=O	–	–	3.2	–
Cn1cc(-c2ccnc(N3CCn4c(cc5c4CC(C)(C)C5)C3=O)c2CO)cc(NC(=O)C2COC2)c1=O	–	–	2.2	–
Cn1cc(-c2ccnc(-n3ncc4cc(C(C)(C)C)cc(F)c4c3=O)c2CO)cc(NC(=O)[C@H]2C[C@H]2F)c1=O	11 mL/min/kg	5.5 mL/min/kg	2	Papp A→B at 3 h, 10 µM [6]: 6.4 ×10⁻⁶ cm/s
Cn1cc(-c2ccnc(-n3ncc4c5c(sc4c3=O)CCCC5)c2CO)cc(NC(=O)C2CC2)c1=O	8.4 mL/min/kg	7.4 mL/min/kg	2.1	–
Cn1cc(-c2ccnc(N3CCn4c(cc5c4CC(C)(C)C5)C3=O)c2CO)cc(NC(=O)CN2CCOCC2)c1=O	–	–	2.3	–
Cn1cc(-c2cc(F)cc(-n3ncc4cc(C(C)(C)C)cc(F)c4c3=O)c2CO)cc(NC(=O)[C@H]2C[C@H]2F)c1=O	–	–	2	–
